The data set is described as follows: Metabolic stability in human liver microsomes assessed as parent compound remaining at 3 uM after 30 mins by LC-MS/MS method. It counts as ADME, microsome. To be noted: read-out: Stability. The essentials: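 Compounds were tested as sodium salts. The read-out was the percentage of parent compound remaining after 30 min exposure to human microsomes.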

With `CN1Cc2cc(-c3ccc(-c4cncc(NS(=O)(=O)c5ccccc5C(F)(F)F)c4)s3)ccc2C1=O`, the remaining at 0.5 h, 3 µM was 14%.

`CN1Cc2cc(-c3ccc(-c4cncc(NS(=O)(=O)c5ccc(C#N)cc5)c4)s3)ccc2C1=O`: the remaining at 0.5 h, 3 µM was 52%.

With `CN1Cc2cc(-c3ccc(-c4cncc(NS(=O)(=O)c5c(F)cc(F)cc5F)c4)s3)ccc2C1=O`, the remaining at 0.5 h, 3 µM was found to be 63%.

In the case of `CN1Cc2cc(-c3ccc(-c4cncc(NS(=O)(=O)c5ccc([N+](=O)[O-])cc5)c4)s3)ccc2C1=O`, the remaining at 0.5 h, 3 µM was 39%.

`CN1Cc2cc(-c3ccc(-c4cncc(NS(=O)(=O)c5cccc(C(F)(F)F)c5)c4)s3)ccc2C1=O`: the remaining at 0.5 h, 3 µM turned out to be 57%.
